# Results published in PubChem BioAssay.
# Calls of active or inactive are those of the source.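 The calls were made as follows, unless noted: active = viability at or below 30% in both replicate assays; inconclusive = viability at or below 30% in just one of the two assays; inactive = the rest.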
# Columns and labels:
# [1] = HUVEC growth inhibition – cell-based, human, primary screen (AID 575); conditions: HUVEC proliferation, CellTiter-Glo luminescence, 72 h; at 10 µM; stronger effect = lower value;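 also: 100% = median of untreated cell wells with 0.1% DMSO on each plate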
# In short: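 system = HUVEC primary cells | amount = 1250 cells/well | buffer or medium = supplemented EBM, 2% fetal bovine serum | dosing = single-point 10 µM, DMSO 0.1% final | times = 72 h compound incubation | detection = CTG luminescence | read-out = % viability relative to median vehicle-well signal on each plate | control set = vehicle and MePR control wells | format = collagen-coated 384-well format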
# [2] = growth inhibitors of H69AR lung tumor, primary screen, human, duplicate replicates (AID 580;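 active = viability at or under a set limit in both replicates, limit being median viability minus 3 SD, cut at about 48% in these data, passing the limit was not always enough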;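 also: 100% = mean luminescence of untreated wells and 0% = no signal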); conditions: H69AR lung tumor cells viability, ATP luminescence, 72 h; at 10 µM; stronger effect = lower value
# [3] = reversal of MRP1-mediated doxorubicin resistance, pilot screen, H69AR cells, doxorubicin co-treatment (AID 601;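 active = viability loss from added drug above about 55%, and viability with drug at most 40%, in both replicates, limit read from the data, passing the limit was not always enough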); conditions: CellTiter-Glo, 72 h, at 10 µM; for differential viability (reversal): stronger effect = higher value
# [4] = 384-well plate pilot, post-Golgi transport modulator project, inhibition of yeast transport mutant growth (AID 636; in the data active = inhibition above about 31%); conditions: absorbance 615 nm, about 18 h, stronger effect = higher value
# [5] = growth suppression of yeast trafficking mutant, preliminary HTS, modulators of trafficking downstream of Golgi apparatus project, 1536-format plate, OD 615 nm (AID 637; in the data active = inhibition above about 30%); conditions: yeast transport mutant growth, absorbance 615 nm, 18 h; stronger effect = higher value
# [6] = H69AR cells + 2 uM doxorubicin, measured here: viability with 2 uM doxorubicin, stronger effect = lower value
# [7] = H69AR cells, compound alone cytotoxicity
SMILES,viability [1],viability [2],differential viability (reversal) ([3]; H69AR cells + 2 uM doxorubicin),"viability [3, 6] [%]","viability [3, 7] [%]",inhibition [4],inhibition [5]
CCOc1ccc(N(C)S(=O)(=O)c2ccc3[nH]cc(C(=O)NCC4CCCO4)c(=O)c3c2)cc1 (stereo not drawn),73.7% (inactive),87.9% (inactive),5.04% (inactive),82.9,87.9,-2.86% (inactive),-3.17% (inactive)
CN(CC(=O)O)S(=O)(=O)c1cc(Cl)ccc1Cl,112% (inactive),96.8% (inactive),12.2% (inactive),84.6,96.8,-2.53% (inactive),-5.24% (inactive)
CCOc1ccccc1C(=O)NCCCn1ccnc1,95.3% (inactive),91.9% (inactive),4.38% (inactive),87.5,91.9,-4.42% (inactive),2.7% (inactive)
CN(CCCC(=O)Nc1ccncc1)S(=O)(=O)c1ccc(Cl)cc1,56.2% (inactive),89% (inactive),-14.6% (inactive),104,89,0.65% (inactive),-5.87% (inactive)
Cn1c(=O)n(C)c2cc(NC(=O)C(F)(F)F)ccc21,68.9% (inactive),97.4% (inactive),11.6% (inactive),85.8,97.4,-0.92% (inactive),-7.94% (inactive)
S=c1[nH]c2ccc(Cl)cc2[nH]1,67.4% (inactive),84.9% (inactive),6.16% (inactive),78.7,84.9,-3.42% (inactive),6.35% (inactive)
CC(C)C1N=C2c3ccccc3N=C(SCC(=O)NCCc3ccc(S(N)(=O)=O)cc3)N2C1=O (stereo not drawn),82.8% (inactive),86.7% (inactive),4.46% (inactive),82.3,86.7,-2.47% (inactive),4.13% (inactive)
COC(=O)C1=C(CSCc2ccco2)NC(=O)NC1c1cc(C)ccc1C (stereo not drawn),98.4% (inactive),82.5% (inactive),-9.46% (inactive),92,82.5,-1.47% (inactive),-1.43% (inactive)
N#Cc1c(SCC(=O)N2CCOCC2)nsc1SCC(=O)N1CCOCC1,97.7% (inactive),97.2% (inactive),11.5% (inactive),85.7,97.2,-1.3% (inactive),-3.02% (inactive)
O=C(CN1C(=O)CCS(=O)(=O)c2ccccc21)NCc1ccc(F)cc1,85% (inactive),98.4% (inactive),3.11% (inactive),95.3,98.4,-5.2% (inactive),-3.81% (inactive)
Cc1c(N(C)C)nc2ccccc2c1N,83.8% (inactive),84.4% (inactive),-5.31% (inactive),89.7,84.4,-4% (inactive),2.54% (inactive)
NC(=O)c1sc2nc3c(c(-c4ccco4)c2c1N)CCC3,75.7% (inactive),81.4% (inactive),-16.8% (inactive),98.2,81.4,-5.47% (inactive),-8.57% (inactive)
O=C(Cn1nnc2c(cnn2-c2ccc(F)cc2)c1=O)c1ccccc1F,75.6% (inactive),81.2% (inactive),16.1% (inactive),65.1,81.2,-3.64% (inactive),-0.48% (inactive)
COCC(=O)Nc1sc2c(c1C(=O)OC)CCC(C)C2 (stereo not drawn),88.4% (inactive),94.8% (inactive),4.53% (inactive),90.3,94.8,-2.76% (inactive),5.08% (inactive)
CCOC(=O)C1CCN(C(=O)Nc2ccc(Cl)cc2Cl)CC1,100% (inactive),104% (inactive),19.9% (inactive),84.1,104,-4.61% (inactive),3.65% (inactive)
O=C(c1noc2c1CCc1ccccc1-2)N1CCOCC1,95.6% (inactive),96.4% (inactive),6.12% (inactive),90.3,96.4,-0.13% (inactive),-2.86% (inactive)
CCn1c(=N)n(CC(=O)C23CC4CC(CC(C4)C2)C3)c2ccccc21,4.87% (active),83.1% (inactive),-0.145% (inactive),83.2,83.1,-5.27% (inactive),15.3% (inactive)
COc1ccc(-c2nc(C(N)=O)c3[nH]c(=O)n(-c4cccc(Cl)c4)c3n2)cc1OC,3.29% (active),1.2% (active),-0.93% (inactive),2.13,1.2,6.23% (inactive),-0.33% (inactive)
COc1cccc(OC)c1OCCCSc1nc(C)cc(=O)[nH]1,107% (inactive),91.1% (inactive),-5.15% (inactive),96.2,91.1,-4% (inactive),-5.56% (inactive)
O=C(NC1(C(F)(F)F)NC(=O)N(Cc2ccco2)C1=O)c1cccnc1 (stereo not drawn),109% (inactive),97.2% (inactive),2.34% (inactive),94.8,97.2,-7.89% (inactive),1.11% (inactive)
Cc1ccccc1OCCn1c(=O)oc2ccccc21,82.3% (inactive),91.5% (inactive),16.8% (inactive),74.7,91.5,-5.07% (inactive),2.38% (inactive)
Nc1nc(SCCOc2ccccc2)n[nH]1,94.1% (inactive),97% (inactive),6.12% (inactive),90.8,97,-5.19% (inactive),-5.24% (inactive)
COC(=O)Cc1c(C)c2ccc(OCC(=O)N3CCOCC3)cc2oc1=O,107% (inactive),100% (inactive),12.4% (inactive),87.8,100,-4.67% (inactive),17% (inactive)
CCOC(=O)C1CCCN(C(=O)CNS(=O)(=O)c2ccc(Br)s2)C1 (stereo not drawn),108% (inactive),95.7% (inactive),17.7% (inactive),78,95.7,-6.71% (inactive),4.13% (inactive)
Fc1c(F)c(F)c(CSc2nc3ccccc3[nH]2)c(F)c1F,105% (inactive),95.8% (inactive),11.8% (inactive),84,95.8,0.65% (inactive),3.02% (inactive)
CC1Cc2ccccc2N1S(=O)(=O)c1ccc2c(c1)n(C)c(=O)c(=O)n2C (stereo not drawn),80.8% (inactive),83.7% (inactive),-2.65% (inactive),86.4,83.7,-4.93% (inactive),0% (inactive)
CCOC(=O)CSC1=C(C#N)C(c2ccc(C)cc2)C(C(=O)OC)C(=O)N1 (stereo not drawn),81.7% (inactive),91.1% (inactive),1.55% (inactive),89.6,91.1,-1.2% (inactive),-5.56% (inactive)

SMILES,viability [1],viability [2],differential viability (reversal) ([3]; H69AR cells + 2 uM doxorubicin),"viability [3, 6] [%]","viability [3, 7] [%]",inhibition [4],inhibition [5]
Cc1ccc(N2CCN(C(=O)c3ccccc3)CC2)c(C)c1,114% (inactive),91.1% (inactive),6.71% (inactive),84.4,91.1,-7.33% (inactive),5.4% (inactive)
CCc1ccc(NC(=O)c2cccnc2)cc1,95.9% (inactive),105% (inactive),23.7% (inactive),81.7,105,-7.2% (inactive),-3.02% (inactive)
O=C(O)c1cccn2c(=O)c3ccccc3nc12,101% (inactive),95.8% (inactive),4.45% (inactive),91.4,95.8,-2.8% (inactive),-2.22% (inactive)
O=C(Nc1ccccc1C(=O)N1CCOCC1)C1CCC(=O)N1C1CCCC1 (stereo not drawn),108% (inactive),95% (inactive),-0.755% (inactive),95.7,95,-8.8% (inactive),-3.97% (inactive)
Cc1nc(-c2ccc(NC(=O)c3cccs3)cc2)cs1,58.8% (inactive),62.3% (inactive),9.12% (inactive),53.2,62.3,0.13% (inactive),1.9% (inactive)
O=C(c1ccco1)N1CCN(CC(=O)N(C2CCCCC2)C2CCS(=O)(=O)C2)CC1 (stereo not drawn),94% (inactive),93.5% (inactive),-4.1% (inactive),97.6,93.5,-4.81% (inactive),-3.17% (inactive)
O=C(Nc1ccc(N2CCCC2=O)cc1)c1cccc(F)c1,109% (inactive),99.9% (inactive),21.6% (inactive),78.2,99.9,-4.61% (inactive),0.95% (inactive)
CCn1c(CSc2nc(C)cc(C)n2)nnc1SCC(=O)Nc1ccccc1,104% (inactive),89.5% (inactive),4.12% (inactive),85.4,89.5,-4.27% (inactive),-3.02% (inactive)
COc1ccc(OC)c(S(=O)(=O)NCCO)c1,87.5% (inactive),95.2% (inactive),14.5% (inactive),80.7,95.2,-2.34% (inactive),6.35% (inactive)
CCc1ccc(NC(=O)c2cc(-c3ccco3)on2)cc1,75.1% (inactive),91.3% (inactive),-16.3% (inactive),108,91.3,-1.45% (inactive),-4.6% (inactive)
O=C(O)Cn1nc2ccccc2n1,108% (inactive),93.9% (inactive),3.65% (inactive),90.3,93.9,-4% (inactive),8.73% (inactive)
CCOC(=O)Cc1csc(NC(=O)CSc2nnc(C)n2C)n1,108% (inactive),95.2% (inactive),5.79% (inactive),89.4,95.2,6.27% (inactive),-5.4% (inactive)
CC(C)(C)NC(=O)CN(C(=O)CS(=O)CC(=O)Nc1ccc(F)cc1)c1ccc(Cl)cc1 (stereo not drawn),95.2% (inactive),98.9% (inactive),10.3% (inactive),88.6,98.9,-4.53% (inactive),21.9% (inactive)
CCN1CCN(Cc2c(C)[nH]c3ccc(OC)cc3c2=O)CC1,96.8% (inactive),93.5% (inactive),4.75% (inactive),88.8,93.5,-2.73% (inactive),4.44% (inactive)
CC1(C)CC(=O)c2c(O)cc(O)cc2O1,107% (inactive),99.7% (inactive),15.4% (inactive),84.3,99.7,-8.42% (inactive),-1.43% (inactive)
COc1cccc(C(=O)Nc2cccc(C(=O)N3CCOCC3)c2)c1,97.1% (inactive),90.1% (inactive),13% (inactive),77.1,90.1,-4.68% (inactive),0.32% (inactive)
COc1ccc(OC)c(CNC(=O)CCN2C(=O)COc3ccccc32)c1,90.1% (inactive),91.8% (inactive),3.34% (inactive),88.5,91.8,-1.32% (inactive),-2.06% (inactive)
CCn1c(SCC(=O)Nc2ccc(C(=O)OC)cc2)nnc1-c1cccs1,109% (inactive),92.3% (inactive),5.75% (inactive),86.6,92.3,-6% (inactive),6.98% (inactive)
O=C(Nc1ccc(Cc2ccncc2)cc1)C1CC1,88.2% (inactive),99.5% (inactive),17.4% (inactive),82.1,99.5,-2.21% (inactive),1.75% (inactive)
CC(C)Cn1cc(C(=O)NCC2CCCO2)c2c3ccccc3n(C)c2c1=O (stereo not drawn),104% (inactive),89.5% (inactive),1.72% (inactive),87.8,89.5,-2.08% (inactive),1.59% (inactive)
CCOc1ccc(N2CC(C(=O)Nc3ccc(F)cc3F)CC2=O)cc1 (stereo not drawn),110% (inactive),111% (inactive),19.7% (inactive),90.9,111,-0.26% (inactive),-5.08% (inactive)
CCCc1cc(=O)[nH]c(/N=C(\N)Nc2ccccc2)n1,80.8% (inactive),82.4% (inactive),-13.9% (inactive),96.3,82.4,-0.13% (inactive),3.49% (inactive)
CCN1CCN(C(=O)c2cn(CCOC)c(=O)c3c2c2ccccc2n3C)CC1,106% (inactive),90.6% (inactive),-2.77% (inactive),93.4,90.6,-2.86% (inactive),-5.4% (inactive)
CCn1nccc1C(=O)Nc1nccs1,104% (inactive),93.7% (inactive),10% (inactive),83.7,93.7,-4.34% (inactive),3.65% (inactive)
CCc1nnc(NC(=O)CSc2nc3ccccc3s2)s1,93% (inactive),101% (inactive),10.1% (inactive),91.1,101,-2.24% (inactive),0.48% (inactive)
CCCCCC1NC(=O)NC1CCCCCC(=O)O (stereo not drawn),98.5% (inactive),104% (inactive),14.3% (inactive),89.2,104,-0.91% (inactive),-2.22% (inactive)
CCOC(=O)Cc1nnc(NC(=O)CSc2nnc3c4ccccc4n(C(C)C)c3n2)s1,83.9% (inactive),75.6% (inactive),0.7% (inactive),74.9,75.6,-0.91% (inactive),-1.43% (inactive)
